From PubChem BioAssay AID624073 (Broad Institute, 2012)
Activity calls are given as the source filed them.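 How the source made its calls: active means fitted OD600 growth curve drops 35% below untreated wells at up to twice the top tested dose; inconclusive means flat curve with 30 to 70% drop, or poor fit; inactive means the rest, including rising growth signal.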

Tests used:
[1] = test system: P. aeruginosa PAK growth with EDDHA, OD600, 28 h; assay: P. aeruginosa PAK growth delay under chelation, dose response, whole organism, PAK strain, OD600, EDDHA, dry powder, set 3 (AID 624073)
Outline: (§1)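 System – Pseudomonas aeruginosa PAK wild-type strain, whole bacterial cells · Medium – succinate M9 medium, pH 7.0 · Also added – EDDHA 2 µM · Doses – dose series, 100 µM to 15 nM final · Incubation – 28 h exposure at 30 °C · Evaluation – growth by OD600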

[2] = as above; settings: P. aeruginosa PAK growth with EDDHA, OD600, 28 h; at 100 µM (top of the series)
Outline: as §1

| SMILES | AC35 [1] | activity change, negative = inhibition [2] |
| --- | --- | --- |
| N#CC(c1ccc(Cl)cc1)c1cccc(C(F)(F)F)n1 (stereo unspecified) | 12.8 µM | – |
| COCCC(C#N)c1ccc(F)cc1 (stereo unspecified) | – | 1.49% (inactive) |
| N#CC(c1ccc(Cl)cc1)c1ncccc1Cl (stereo unspecified) | 77.8 µM | – |
| N#CC(c1ccc(Cl)cc1)c1cccc(Cl)n1 (stereo unspecified) | 40.9 µM | – |
| N#CC(c1ccc(Cl)cc1)c1ccc(Cl)cn1 (stereo unspecified) | 87.7 µM | – |
| CCCCC(c1ccc(Cl)cc1)c1nn[nH]n1 (stereo unspecified) | > 100 µM (inactive) | – |
| CCCCC(C#N)c1ccc(F)cn1 (stereo unspecified) | – | -13.8% (inactive) |
| N#CC(c1cccc(Cl)n1)c1ccc(Cl)cc1F (stereo unspecified) | 47.5 µM | – |
| COCCNC(C#N)c1ccc(Cl)cc1 (stereo unspecified) | – | -2.37% (inactive) |
| N#CC(c1cccc(C(F)(F)F)n1)c1ccc(Cl)cc1F (stereo unspecified) | 13.7 µM | – |
| N#CC(c1ccc(F)cc1)c1cccc(C(F)(F)F)n1 (stereo unspecified) | 15.4 µM | – |
